# Screens as filed in PubChem.
# KCNK9 block: inhibitors of human KCNK9 two-pore domain potassium channel. Q9NPC2. HEK293 KCNK9, FluxOR thallium flux fluorescence; stronger effect = lower value. B-score at 10 µM. actives 1.2% (n = 310,000). AID 488922;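 active means ratio B-score over 3 SD below the library mean, with starting fluorescence within 5 SD of its mean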;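 further: negative B-score means less thallium flux so channel inhibition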
# Target sequence (Q9NPC2 whole entry, looked up, the tested form may be a part): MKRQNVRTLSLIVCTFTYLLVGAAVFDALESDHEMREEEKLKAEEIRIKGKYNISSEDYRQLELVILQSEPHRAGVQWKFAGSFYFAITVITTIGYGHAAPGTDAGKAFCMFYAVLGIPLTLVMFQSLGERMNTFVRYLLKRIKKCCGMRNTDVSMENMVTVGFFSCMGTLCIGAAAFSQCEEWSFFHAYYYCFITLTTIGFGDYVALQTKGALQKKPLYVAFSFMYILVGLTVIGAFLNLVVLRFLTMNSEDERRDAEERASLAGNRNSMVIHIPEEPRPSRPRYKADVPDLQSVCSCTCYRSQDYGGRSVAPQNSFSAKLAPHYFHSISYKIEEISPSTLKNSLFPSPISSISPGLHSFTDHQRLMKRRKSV
# KCNK3 inh: human KCNK3 channel inhibition, primary screen; O14649; CHO-KCNK3 thallium flux, FluxOR fluorescence; stronger effect = lower value; B-score at 10 µM; actives 0.84% (n = 340,000);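 active means B-score under library mean minus 4 SD, starting fluorescence ratio at most library mean plus 5 SD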;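 further: more negative B-score means stronger inhibition of thallium flux through KCNK3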
# KCNQ1 inh: human KCNQ1 channel inhibition; actives 1.3% (n = 310,000); AID 2642; B-score at 10 µM; P51787; CHO-K1 KCNQ1, FluxOR thallium flux fluorescence; stronger effect = higher value;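 active means compounds whose thallium flux B-score, printed positive for inhibition, exceeds three library SD while starting fluorescence stays within three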;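 further: channel opened by potassium depolarization with thallium stimulus after 20 min compound exposure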
# KCNQ1 act: human KCNQ1 channel potentiation or activation; CHO-K1 KCNQ1, thallium flux FluxOR fluorescence; stronger effect = higher value; P51787; B-score at 10 µM; actives 0.35% (n = 310,000);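 active means fluorescence ratio B-score, a plate-corrected score, at least three library SD, with initial intensity B-score within 5 SD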
#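 Assay system: CHO-K1 cells stably expressing KCNQ1; Medium: assay buffer with matched DMSO; Also added: K+/Tl+ depolarizing stimulus; Dosing: single dose; Timing: dye 90 min, compound 20 min, room temperature; Measured by: kinetic FluxOR thallium fluorescence, 10-s 1-Hz baseline, 110-s post-stimulus read; Read-out: peak-minus-minimum fluorescence over initial fluorescence, negative-control normalized, B-scored.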
# hERG rescue: shields human hERG channel from block by proarrhythmic agents. Q12809. CHO-hERG, FluxOR thallium flux, dofetilide IC70 present. activation (rescue from dofetilide block), less the hit threshold, % at 10 µM. actives 0.51% (n = 310,000);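 active means activation above the mean of controls blocked by dofetilide plus 5 SD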;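 further: thallium influx through hERG after potassium depolarization seen as dye fluorescence rise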
# An asterisk follows results filed as active; i = inactive; nt = no result given. Rows were chosen to be rich in hits. Some 3.1% of all compounds tested hit in one or more screens of this group.
SMILES,KCNK9 block,KCNK3 inh,KCNQ1 inh,KCNQ1 act,hERG rescue
Cc1nnc(SCC(=O)Nc2nccs2)n1N,i,i,i,i,-3
O=C(CNc1cccc2ccccc12)N/N=C/c1ccc([N+](=O)[O-])cc1,i,i,i,i,-6
COC(=O)C1CCN(S(=O)(=O)CCNC(=O)c2ccc3c(c2)OCO3)CC1,i,i,i,i,-13
Cc1nn(C)c(C)c1CNC(=O)Nc1ccc2c(c1)OCO2,i,i,i,i,7.4*
O=C(O)c1ccccc1NSc1ccccc1[N+](=O)[O-],i,i,i,i,-4
COCCCC1CCN(C(=O)C2CCC(=O)N(CCc3cccc(F)c3)C2)CC1 (stereo not drawn),i,i,i,i,-9
CCCn1nc(C(=O)NCc2ccc3c(c2)OCO3)c2ccccc2c1=O,i,-8.9*,i,i,-14
C=C(C)Cn1cnc2cc(C)c(C)cc21,i,i,i,i,8.6*
O=C(CSc1nncs1)N1c2ccccc2Sc2ccccc21,i,i,i,i,-5
O=C(Cn1c(C(F)(F)F)nc2ccccc21)Nc1ccccc1N1CCOCC1,i,i,i,i,-4
CN(CC(=O)Nc1cccc(F)c1)C(=O)c1ccccc1-n1cnnn1,nt,i,nt,nt,nt
CN(C)c1ccc2c(c1[N+](=O)[O-])Cc1ccccc1-2,nt,i,nt,nt,nt
O=C(Nc1nc(-c2ccccc2)c(-c2ccccc2)o1)c1ccc(F)cc1,i,i,i,56*,5.6*
Cc1nn(C(C)(C)C)c(OC(=O)c2ccc3c(c2)OCO3)c1S(=O)(=O)c1ccccc1,i,-10*,i,i,-9
CC(C)CCN1CCN(Cc2nc(-c3ccc(F)cc3)cs2)CC1CCO (stereo not drawn),i,i,i,i,7.1*
Clc1ccc(CSc2nnnn2-c2ccc3c(c2)OCO3)c(Cl)c1,-7*,i,i,i,-8
Cc1ccccc1-c1nc(S(=O)(=O)c2ccc(Br)cc2)c(NCc2cccnc2)o1,i,-9.1*,i,i,-17
CC[n+]1c(/C=C(\C)SC)sc2ccccc21,i,i,i,i,-1
CN(C)c1ccc(N=Nc2ccccc2C(=O)OCC(=O)Nc2ccccc2C(F)(F)F)cc1,i,i,6*,i,-12
Cc1cccc(/N=C/c2sc3ccccc3c2O)n1,i,i,i,8*,6.7*
COC(=O)c1cc(S(=O)(=O)N2CCN(c3cccc(Cl)c3)CC2)c[nH]1,i,i,i,i,-10
CCCCN(C(=O)C1CC(=O)N(c2ccc(OC)cc2OC)C1)c1c(N)n(CC(C)C)c(=O)[nH]c1=O (stereo not drawn),i,i,i,i,-10
O=C(CSc1nnc(-c2ccncc2)n1Cc1ccco1)N1c2ccccc2Sc2ccc(Cl)cc21,-6.6*,i,i,i,-6
COC(=O)c1cccc(C23CC4(C2)[C@H](CN(C)[C@@H]4c2ccccc2)C3c2ccccc2)c1 (stereo partly drawn),i,i,i,i,-8
CCc1ccc2c(Cl)c(C(=O)N/N=C/c3c[nH]c4ccccc34)sc2c1,i,i,6*,i,-9
SMILES,KCNK9 block,KCNK3 inh,KCNQ1 inh,KCNQ1 act,hERG rescue
CCC1=C(OC(=O)N(CC)CC)N2C(=O)OC(=NCCc3c[nH]c4ccccc34)[C@]2(Cc2ccccc2)[C@H]2C1=CC[C@H]1C(=O)N(CC)C(=O)[C@H]12,-6.8*,i,i,i,-11
C=CCn1c(=O)[nH]c(=O)c2c(N)c(C(=O)c3ccc(OC)cc3)sc21,nt,i,nt,nt,nt
Cc1cccc(CSCCNC(=O)CN2C(=O)c3ccccc3S2(=O)=O)c1,i,i,i,i,-5
O=C(NC(=S)Nc1ccc(N2CCOCC2)c(Cl)c1)c1sc2ccccc2c1Cl,i,i,i,21*,21*
Cc1c(NC(=O)Nc2ccc(Cl)c(Cl)c2)sc(=S)n1C,i,i,8*,i,-11
FC(F)(F)c1cnc2c(c1)[nH]c(=S)n2-c1ccc(Cl)cc1,i,i,i,i,5.5*
Cc1ccc(C)c(N2CCN(c3ncccc3[N+](=O)[O-])CC2)c1,-6.6*,i,i,i,-15
Cc1ccc(C(=O)NCC(=O)N2CCN(c3cccc(Cl)c3)CC2)s1,nt,i,nt,nt,nt
CCOc1cc2c(cc1OCC)CN(C(=O)c1cccc(S(=O)(=O)N3CCCC3)c1)CC2,nt,-9.9*,nt,nt,nt
Cc1cccc2c1N(C(=O)c1ccco1)C(C)(C)c1ssc(=S)c1-2,i,i,i,i,-7
CC1(C)CCC(=O)N2CC[C@H]3C[C@H](OC(=O)Nc4ccc5c(c4)OCO5)C[C@@H]1[C@H]32,-8*,i,i,i,-9
CCOC(=O)c1c(NC(=O)CSc2nnnn2C)sc(CC)c1C,-6.8*,i,i,i,-3
CCCCn1c(SCC(=O)NCc2ccco2)nc2ccccc2c1=O,i,i,i,i,-2
CCOC(=O)C1=C(c2ccccc2)NC(SCC(=O)Nc2ccccc2C)=C(C#N)C1c1ccco1 (stereo not drawn),i,i,i,i,-5
COc1ccccc1-n1c(=S)sc2c(=O)n(Cc3ccco3)c(SC)nc21,i,i,9*,i,-13
COc1ccc(-c2nc(S(=O)(=O)c3ccccc3)c(NCCCN3CCOCC3)o2)cc1,nt,i,nt,nt,nt
O=C(COc1ccc2ccccc2c1)NNC(=O)C(=O)Nc1ccccc1,i,i,i,35*,45*
CC1CCC2(CC1)NC(=O)N(CC(=O)N1CCN(C(=O)c3ccco3)CC1)C2=O (stereo not drawn),nt,i,nt,nt,nt
CCCCC(Sc1nc(N)c(NC(=O)c2ccco2)c(=O)[nH]1)C(=O)O (stereo not drawn),i,i,i,i,-5
C=CC[C@@H](CC(=O)N[C@H](CO)Cc1ccccc1)C(=O)N[C@H](COC(=O)[C@@H](CC=C)Cc1ccc(F)cc1)Cc1c[nH]c2ccccc12,nt,i,nt,nt,nt
COc1ccccc1C(=O)NC(=Nc1nc2ccccc2o1)NC(=O)c1ccccc1OC,-16*,i,i,i,-38
N#CC1=C(N)OC2=C(CCc3ccccc32)C1c1ccccc1Cl (stereo not drawn),-7.6*,i,i,i,-3
COc1cccc(CNC(=O)CSc2nnc3c(n2)[nH]c2ccccc23)c1,i,i,i,i,-9
Nc1nc2n(n1)C(=O)CC(c1ccc(Cl)cc1)N2 (stereo not drawn),i,i,i,i,5.0*
Cc1cc(NC(=O)CSc2nc3ccccc3n2CCC#N)no1,i,i,i,i,4.9*
CC/C(=C/c1sc2ccccc2[n+]1CC)SC,i,i,i,i,-2
